High-throughput results deposited in PubChem by several laboratories.
PKD1 kinase inh: PKD1 (human) kinase inhibition; Q15139; PKD1 kinase fluorescence polarization assay; inhibition, % (test concentration not listed); 200,000 tested, 0.056% active; AID 797
CHOP inhibitor: inhibitors of CHOP induction in ER stress response. AID 2732. 220,000 tested, 3.8% active. CHO-K1 CHOP-promoter luciferase, tunicamycin-induced, 15-18 h. inhibition, % at 10 µM;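 active means compounds that reduced the stress-induced luciferase reporter signal by more than about 70% of percent inhibition, limit read from the data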
Wee1 stabilizer: human Wee1 degradation inhibition, primary screen | P30291 | HeLa Luc-Wee1K328M stability, luciferase luminescence; 100% = proteasome inhibitor MG132 effect | reporter increase, % at 5 µM | 220,000 tested, 1.2% active | AID 1321;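 active means activation above the mean of all tested compounds plus 3 SD, set per screening run, cut at about 8.8% in these data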;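 further: cells exposed to compound for 20 h before luminescence read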
Arbovirus anti: antivirals against arbovirus infection. inhibition, % at 10 µM. AID 1251. arbovirus infection cell-based antiviral screen. 200,000 tested, 0.37% active; in the data active means inhibition above about 30%
Rad51 HR inh: Rad51 (human) homologous recombination inhibition; hRad51 DNA strand exchange, fluorescence dequenching; Q06609; 200,000 tested, 0.085% active; inhibition, % at 10 µM;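 active means inhibition above 40% at the single screening dose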
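Test system: preformed human Rad51 ssDNA filaments. Compound dosing: single dose, 10 µM final compound. Incubation: filaments 15 min 37 °C, then compound 30 min. Technique: FRET fluorescence dequenching, excitation 485 nm, emission 520 nm. Read-out basis: percent inhibition from fluorescence, normalised to plate control and blank means. Benchmarks: plate controls and plate blanks.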
Lmaj promast: inhibitors of Leishmania major promastigote growth | 200,000 tested, 9% active | inhibition, % at 10 µM | Leishmania major promastigotes, resazurin fluorescence viability;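 further: promastigotes grown with compound for 44 hours at 28 °C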
Large screens that a line does not name were inactive. Most compounds without a hit are left out; they make up all but 12% or so of the library. Unless noted, no stated cut-off is given here; in the data, active means inhibition above about 50%; inactive means the rest.

COCCn1c(SCCN2CCCCC2)nc2ccccc2c1=O	Lmaj promast 100
CCOc1cc(/C=N/NC(=O)COc2ccc(Cl)cc2)ccc1OS(=O)(=O)c1ccccc1	CHOP inhibitor 81, Lmaj promast 96
COc1cc(CNc2ccc(N3CCCC3)cc2)ccc1OCc1ccccc1	none
CC(O)(C#CCN1CCCCC1)c1ccccc1 (stereo not drawn)	none
Cn1c(O)c(C2=c3ccccc3=NC2=O)[nH]c1=S	CHOP inhibitor 84
O=C(O)c1ccc(-c2nc(-c3ccc(Cl)cc3)cs2)cc1	Arbovirus anti 41
O=C(Cn1c(=S)[nH]c2ccccc2c1=O)NCCc1ccccc1	Wee1 stabilizer 9.5
COc1ccc(Nc2nc(N)nc(CN3CCC(Cc4ccccc4)CC3)n2)cc1	Lmaj promast 87
CC(C)(C)N(Cc1ccccc1)C(=O)c1ccc(Cl)cc1[N+](=O)[O-]	none
O=C1NC(=S)SC1=C1CCCC1	none
O=C(CSCc1nc2c(nnn2Cc2ccc(F)cc2)c(=O)[nH]1)Nc1cccc(C(F)(F)F)c1	none
COC(=O)c1c(N(S(C)(=O)=O)S(C)(=O)=O)sc2c1CCN(c1ncc(C(F)(F)F)cc1Cl)C2	Arbovirus anti 48
O=C(OCCN1C(=O)c2cccc3c(N4CCOCC4)ccc(c23)C1=O)c1ccccc1Cl	Lmaj promast 86
CCC1Oc2ccc(C)cc2N(CC(=O)N(Cc2ccncc2)Cc2ccco2)C1=O (stereo not drawn)	Lmaj promast 80
CCOc1ccc(NC(=O)CC2C(=O)N(c3cccc(OC)c3)C(=O)N2C(C)C)cc1 (stereo not drawn)	none
CC(C)n1c(CNC(=O)c2ccccc2)nc2ccccc21	none
CCCC(O)(CCN1CCCCC1)c1ccc(OCC)cc1 (stereo not drawn)	Lmaj promast 77.5
CC(C)(C)[C@H]1C=C(C(=O)O)O[C@@H](OCc2ccc(CO)cc2)C1	none (no result: PKD1 kinase inh, CHOP inhibitor, Wee1 stabilizer, Arbovirus anti, Lmaj promast)
Nc1ccc(-c2nc3ccc([N+](=O)[O-])cc3[nH]2)cc1	Lmaj promast 83
Cn1c(=O)c2c(nc(NCCCN3CCOCC3)n2Cc2cccc(Cl)c2)n(C)c1=O	Lmaj promast 98 (no result: CHOP inhibitor, Arbovirus anti)
CN(C)CCN(Cc1ccc(Cl)cc1)c1ccccn1	Lmaj promast 99
CC1CCCN(CCCCOc2cccc(Br)c2)C1 (stereo not drawn)	Lmaj promast 99
CCCc1nc2oc3c(NCCN4CCOCC4)ncnc3c2c2c1CCCC2	none (no result: PKD1 kinase inh, CHOP inhibitor, Wee1 stabilizer, Arbovirus anti, Lmaj promast)
Cc1cc(=O)[nH]c(N/N=C/c2c(C)nn(-c3ccccc3)c2C)n1	none
CC1=CC(C)(C)Nc2ccc(OC(=O)CN3C(=O)c4cccc5cccc(c45)C3=O)cc21	Lmaj promast 95 (no result: Rad51 HR inh)
CCc1cc(CNC(=O)CC2C(=O)NCCN2Cc2cccc(OC)c2)on1 (stereo not drawn)	none
CCOC(=O)c1c(C)nc2sc(C(N)=O)c(N)c2c1-c1ccc(OC)cc1	Lmaj promast 94
O=C(COC(=O)c1ccccc1Br)NCc1ccccc1	Lmaj promast 59.9
O=C(Nc1ccc(F)cc1F)c1csc(-c2ccncc2)n1	none
CC1CCN(CCCNC(=O)c2n[nH]c(=O)c3ccccc23)CC1	none
O=C(Nc1nccs1)c1ccc(S(=O)(=O)NCc2cccs2)cc1	none
O=[N+]([O-])c1ccc(N/N=C/c2sc(N3CCOCC3)nc2-c2ccccc2)c(S(=O)(=O)Nc2ccccc2Cl)c1	CHOP inhibitor 85, Lmaj promast 70 (no result: Rad51 HR inh)
COc1ccc(C(=O)Nc2cc(C)c3c(=O)oc4ccccc4c3n2)cc1	CHOP inhibitor 88
S=C(NCCc1ccccn1)Nc1cccc(Cl)c1	none (no result: Rad51 HR inh)
C=CCn1c(SCc2c(C)noc2C)nc2sc3c(c2c1=O)CCCCC3	none
COc1ccc(CNC(=O)c2csc(Cc3ccc(Cl)cc3)n2)cc1	CHOP inhibitor 72, Wee1 stabilizer 9.5 (no result: Rad51 HR inh)
Nc1sc(-c2ccccc2)c(Cc2ccccc2)c1C(=O)O	none
Cn1cc(CN2CCC(CO)(CCCc3ccccc3)CC2)c(-c2ccccc2)n1	none (no result: PKD1 kinase inh, Arbovirus anti, Lmaj promast)
CCOC(=O)c1c(C)nc2sc3c(=O)n(-c4ccc(OC)cc4)cnc3c2c1-c1ccc(OC)cc1	none
CCOC(=O)CSc1nc2c([nH]c3ccccc32)c(=O)n1C	CHOP inhibitor 76
C/C(=N\NC(=O)c1cc2c(s1)CCC(C)C2)c1ccncc1 (stereo not drawn)	Lmaj promast 97
Cc1cc(C)n(-c2ccc(C(=O)Nc3ccc(C)c(S(=O)(=O)N(C)C)c3)cc2)n1	Lmaj promast 53 (no result: Rad51 HR inh)
Cc1cc(NC(=O)CCc2ccccc2)c([N+](=O)[O-])cc1C	Lmaj promast 51
Cc1ccc(C)c(N2C(=O)c3cc(N4CCOCC4)c([N+](=O)[O-])cc3C2=O)c1	Lmaj promast 55
COc1cc(/C=C2/C(=O)N(c3ccccc3)N=C2C)ccc1OS(=O)(=O)c1ccccc1	Lmaj promast 87
COc1cc(/C=C2\SC(=S)N(N3CCOCC3)C2=O)ccc1O	Wee1 stabilizer 9.0 (no result: PKD1 kinase inh, Arbovirus anti, Lmaj promast)
c1ccc(Nc2nc(N3CCOCC3)nc(N3CCOCC3)n2)cc1	none
CCOC(=O)c1cc(-c2ccccc2)n(CC(=O)Nc2cc(OC)cc(OC)c2)c1C	Lmaj promast 96
CCc1nc(C)cn1S(=O)(=O)c1cc(Cl)c(OC)cc1Cl	none
COc1ccc(CN2CC(C(=O)NCCC(C)C)CC2=O)cc1 (stereo not drawn)	Lmaj promast 100
CCOCC(=O)Nc1nc2ccc(OC)cc2s1	none
Cc1cc(C(N)=O)nn1-c1c(Cl)cc(Cl)cc1Cl	none (no result: PKD1 kinase inh, Arbovirus anti, Lmaj promast)
COc1ccc(-c2nn(-c3ccccc3)cc2/C=C2/SC(=S)N(Cc3ccco3)C2=O)c(C)c1	none
CCN(CC)C(=O)N1CCN(S(=O)(=O)c2c(C)cc(C)cc2C)CC1	none
COc1ccc(NC(=S)N2CCC(N(C)CC3CCCO3)CC2)cc1 (stereo not drawn)	Lmaj promast 93.4
Cn1c(=O)c2c(ncn2CC(=O)OCC(=O)Nc2cccc(Cl)c2)n(C)c1=O	none
Cn1cc(/C=N\O)nc2c(=O)n(-c3ccccc3)c(=O)nc1-2	none
Cn1cc(Cl)c(C(=O)N/N=C/c2ccc(OS(=O)(=O)c3ccccc3)cc2)n1	none
CC(CNCC1CCCO1)COc1cccc2ccccc12 (stereo not drawn)	Lmaj promast 80
O=C(CN1C(=O)COc2ccccc21)N(Cc1cccnc1)Cc1cccc(F)c1	Lmaj promast 95
O=C(Nc1ccc2c(c1)OCO2)C1CCN(S(=O)(=O)Cc2ccccc2)CC1	none (no result: Rad51 HR inh)
CCCN(CCC)S(=O)(=O)c1ccc(Cl)c([N+](=O)[O-])c1	none
O=C(CC(NC(=O)C(F)(F)F)c1ccccc1)Nc1nnc(CCc2ccccc2)s1 (stereo not drawn)	CHOP inhibitor 94
